# Compounds with a hit are over-represented: about 4.1% of the library has one in this group of screens.
# Cl transport mod: KCC2 cotransporter modulators, thallium flux, primary screen, cell-based, HEK293 KCC2, FluoZin-2 fluorescence, MLSMR. B-score of Tl+ flux slope (higher = more flux/activation; lower = inhibition) at 10 µM. 190,000 compounds, 2.2% hits. KCC2 cells, thallium flux FluoZin-2 fluorescence;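 active = thallium flux slope and its plate-corrected score both differing from the plate sample mean at a set confidence after two filtering rounds, in either direction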;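 note: slope of fluorescence scaled to starting intensity during 10 to 20 s after thallium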
# KCNQ1 block: inhibitors of human KCNQ1 channel, primary screen, cell-based, thallium flux, high-throughput; Potassium voltage-gated channel subfamily KQT member 1 (Homo sapiens), P51787; CHO-K1 KCNQ1, FluxOR thallium flux fluorescence; hits give high values; B-score at 10 µM; 310,000 compounds, 1.3% hits; AID 2642, 2010;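 active = compounds whose thallium flux B-score, printed positive for inhibition, exceeds three library SD while starting fluorescence stays within three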;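 note: channel opened by potassium depolarization with thallium stimulus after 20 min compound exposure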
# Target sequence (P51787 whole entry, looked up): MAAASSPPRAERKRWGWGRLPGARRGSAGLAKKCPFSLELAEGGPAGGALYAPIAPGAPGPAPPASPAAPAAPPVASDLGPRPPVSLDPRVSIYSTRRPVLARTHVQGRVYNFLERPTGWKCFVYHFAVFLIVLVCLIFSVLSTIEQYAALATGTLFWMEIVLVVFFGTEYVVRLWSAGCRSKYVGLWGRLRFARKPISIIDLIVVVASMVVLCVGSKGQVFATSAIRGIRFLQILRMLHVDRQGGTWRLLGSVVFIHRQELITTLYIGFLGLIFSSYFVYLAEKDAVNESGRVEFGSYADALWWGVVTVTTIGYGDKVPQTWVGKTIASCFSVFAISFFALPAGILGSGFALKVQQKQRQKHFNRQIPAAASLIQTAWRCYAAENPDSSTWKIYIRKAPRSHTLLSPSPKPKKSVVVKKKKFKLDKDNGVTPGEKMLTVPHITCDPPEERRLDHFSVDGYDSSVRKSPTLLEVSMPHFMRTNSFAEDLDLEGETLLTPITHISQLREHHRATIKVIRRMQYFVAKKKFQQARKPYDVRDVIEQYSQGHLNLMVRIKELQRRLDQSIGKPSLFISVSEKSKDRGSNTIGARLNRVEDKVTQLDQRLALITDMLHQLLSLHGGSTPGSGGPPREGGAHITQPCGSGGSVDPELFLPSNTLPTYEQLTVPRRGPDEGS
# KCNQ1 act: potentiators or activators of KCNQ1 channel, primary screen, cell-based, thallium flux, high-throughput; Potassium voltage-gated channel subfamily KQT member 1 (Homo sapiens), P51787; CHO-K1 KCNQ1, thallium flux FluxOR fluorescence; hits give high values; B-score at 10 µM; 310,000 compounds, 0.35% hits;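 active = fluorescence ratio B-score, a plate-corrected score, at least three library SD, with initial intensity B-score within 5 SD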
#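 Medium – assay buffer, equal DMSO in all wells · Material – CHO-K1 cell line with stable KCNQ1 potassium channel expression · Signal – kinetic FluxOR thallium fluorescence, 10-s 1-Hz baseline, 110-s post-stimulus read · Compound – single concentration per compound, DMSO matched to controls · Schedule – 37 °C overnight plating, 90-min dark dye load, 20-min compound pretreatment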
# KCNK3 inh: human KCNK3 channel inhibitors, primary screen, CHO cells, FluxOR thallium flux, B-score | Potassium channel subfamily K member 3 (Homo sapiens), O14649 | FluxOR fluorescence; hits give low values | B-score at 10 µM | 340,000 compounds, 0.84% hits | AID 602410, 2012;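 active = B-score under library mean minus 4 SD, starting fluorescence ratio at most library mean plus 5 SD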;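 note: more negative B-score means stronger inhibition of thallium flux through KCNK3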
# hERG rescue: hERG rescue from dofetilide block, primary screen, cell-based, CHO-hERG, FluxOR thallium flux, dofetilide IC70. activation (rescue from dofetilide block), less the hit threshold, % at 10 µM. dofetilide IC70 present. 310,000 compounds, 0.51% hits;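 active = activation above the mean of controls blocked by dofetilide plus 5 SD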;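 note: thallium influx through hERG after potassium depolarization seen as dye fluorescence rise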
# KCNK9 inh: KCNK9 potassium channel inhibitors, primary screen, HEK293 cells, thallium flux. Potassium channel subfamily K member 9 (Homo sapiens), Q9NPC2. FluxOR thallium flux fluorescence; hits give low values. B-score at 10 µM. 310,000 compounds, 1.2% hits. AID 488922, 2010;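 active = ratio B-score over 3 SD below the library mean, with starting fluorescence within 5 SD of its mean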;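 note: negative B-score means less thallium flux so channel inhibition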
# KCNQ1 inh valid: KCNQ1 potassium channel inhibitors, confirmation, cell-based, Tl flux, duplicate. inhibition, % at 10 µM. shares compounds with KCNQ1 block. 1,600 compounds, 93% hits. KCNQ1 cell line, FluxOR thallium flux fluorescence. AID 588353, 2011;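 active = primary screen active, with duplicate mean exceeding buffer control mean plus 3 SD of buffer wells, cut at about 28% in these data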;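 note: 0% = buffer control ratio and 100% = XE991 inhibitor control ratio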
# CHO Tl flux: thallium flux effects in parental CHO cells, counter-screen for KCNQ1 inhibitor project, cell-based, Tl flux | AID 588366, 2011 | fluorescence ratio (Tl flux) at 10 µM | shares compounds with KCNQ1 block | parental CHO-K1, FluxOR thallium flux fluorescence ratio; hits give low values; zero means no signal rise above baseline | 1,600 compounds, 21% hits;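 active = mean of duplicate thallium-flux fluorescence ratios in parental host cells more than 5 SD below the buffer control mean, cut at about 0.38 in these data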;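 note: ratio is peak minus minimum fluorescence divided by baseline fluorescence; actives read low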
# KCNQ1 ephys val: KCNQ1 channel inhibitors, confirmation, orthogonal assay, cell-based, automated electrophysiology; calls only at 10 µM; AID 624120, 2012; 490 compounds, 20% hits; KCNQ1-CHO cells, automated patch clamp current; shares compounds with KCNQ1 block;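 active = KCNQ1 current drop exceeding 3 SD of negative control wells, seen in both duplicate runs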;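 note: steady state current during a 2 s step from -80 to +40 mV; negative values mean current inhibition and positive values mean potentiation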
# KCNQ2 spec: KCNQ2 channel inhibition, selectivity assay for KCNQ1 inhibitor project, cell-based. shares compounds with KCNQ1 block. AID 651746, 2012. KCNQ2 cells, FluxOR thallium flux fluorescence. inhibition, % at 10 µM. 1,600 compounds, 71% hits;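 active = mean percent inhibition of the KCNQ2 thallium signal more than 5 SD above the buffer-only control wells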;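 note: KCNQ2 expressed in CHO cells; 0% = buffer control wells and 100% = XE-991 inhibitor control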
# KCNQ1-KCNE1 inh: KCNQ1/KCNE1 channel inhibition, selectivity assay for KCNQ1 inhibitor project, CHO-K1 cells, thallium flux, FluxOR. shares compounds with KCNQ1 block. FluxOR thallium flux fluorescence. inhibition, % at 10 µM. 1,600 compounds, 77% hits;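 active = mean percent inhibition of duplicate wells above the buffer-only control mean plus 3 SD of those controls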;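 note: 0% = buffer only wells and 100% = XE-991 inhibitor control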
# KCNK9 block conf: KCNK9 potassium channel inhibitors, confirmation, HEK293 cells, thallium flux, duplicate; shares compounds with KCNK9 inh; FluxOR thallium flux fluorescence; inhibition, % at 10 µM; 4,900 compounds, 43% hits; AID 492992, 2010;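 active = thallium signal inhibited by more than 5 SD of the compound-free buffer control wells, on both duplicate plates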;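 note: 0% = assay buffer control wells without compound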
# Kir2-1 spec: mouse Kir2.1 channel inhibition, confirmation, selectivity assay for KCNK9 modulator project, cell-based, HEK293, thallium flux. shares compounds with KCNK9 inh. Kir2.1 cells, FluxOR thallium flux fluorescence. inhibition, % at 10 µM. 4,900 compounds, 4% hits. AID 492993, 2010;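 active = thallium signal drop more than 5 SD beyond the mean of the no-compound control wells, seen in both duplicate plates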;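 note: signal is fluorescence rise after thallium addition divided by baseline fluorescence; plate controls were assay buffer only for no effect and full block by chlorpromazine control for full effect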
# KCNK9 uninduced: thallium flux in non-induced HEK293 cells, confirmation, counter-screen for KCNK9 inhibitor project, cell-based, second counter screen, non-induced KCNK9-HEK293. FluxOR thallium flux. inhibition, % at 10 µM. AID 492997, 2010. shares compounds with KCNK9 inh. 4,900 compounds, 40% hits;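 active = thallium signal drop beyond 5 SD of the untreated control mean, on both duplicate plates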;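 note: plate controls were buffer only IC0 wells for no effect and SID17386958 at its maximal inhibitory level for full effect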
# KCNK3 inh conf: retest of human KCNK3 channel inhibitors, confirmation, CHO cells, FluxOR thallium flux, triplicate | shares compounds with KCNK3 inh | FluxOR fluorescence; 0% buffer, 100% carvedilol maximal block | ratio percent of control, % at 10 µM | 2,400 compounds, 99% hits;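 active = ratio percent of control, averaged over triplicates, above buffer control mean plus 5 SD, cut at about 64% in these data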;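 note: ratio is the fluorescence rise from min to max over baseline after thallium stimulus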
# KCNK3 uninduced: thallium flux inhibition in non-induced cells, primary screen, counter-screen for KCNK3 inhibitor project, cell-based, non-induced KCNK3 line, FluxOR thallium, triplicate | 2,400 compounds, 40% hits | AID 651747, 2012 | shares compounds with KCNK3 inh | thallium flux ratio (lower = more inhibition) at 10 µM | non-induced KCNK3 parental cells; hits give low values;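 active = thallium flux ratio, averaged over three wells, more than 5 SD below the buffer control mean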;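 note: host cells are CHO cells without KCNK3 induction; ratio is peak minus trough fluorescence over baseline then normalized to buffer controls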
# * = called active by the depositor; i = inactive; nt = not tested or not shown.
SMILES,Cl transport mod,KCNQ1 block,KCNQ1 act,KCNK3 inh,hERG rescue,KCNK9 inh,KCNQ1 inh valid,CHO Tl flux,KCNQ2 spec,KCNQ1-KCNE1 inh,KCNK3 inh conf,KCNK3 uninduced,others
Cc1cccc(NC(=O)CSCC(=O)Nc2ccccc2N2CCCCC2)c1,nt,i,i,i,-9.5,i,nt,nt,nt,nt,nt,nt,
O=S(=O)(c1ccc(Cl)s1)N1CCC(Cc2ccccc2)CC1,-0.371,6*,i,i,-12.6,i,71.5*,0.431,113.7%*,56.0%*,nt,nt,KCNK9 block conf=i;Kir2-1 spec=i;KCNK9 uninduced=i
Cc1ccccc1CN1CCN(Cc2ccccc2C(F)(F)F)CC1,0.0197,i,i,i,-14.5,i,nt,nt,nt,nt,nt,nt,KCNK9 block conf=i;Kir2-1 spec=i;KCNK9 uninduced=i
Cc1ccc(-c2cc(C(=O)Nc3ccncc3)c3ccccc3n2)cc1,nt,i,i,i,-7.3,i,nt,nt,nt,nt,nt,nt,
O=C(c1cc(-c2cccc(Cl)c2)nc2ccccc12)N1CCN(c2ccccn2)CC1,nt,6*,i,-9.94*,-9.3,i,69.0*,0.42,108.0%*,84.5%*,120.0*,0.122*,
COc1ccccc1N1CCN(C(=O)CSc2nc3ccccc3nc2N2CCCCC2)CC1,nt,6*,i,i,-18.4,i,70.0*,0.521,i,99.0%*,nt,nt,KCNK9 block conf=i;Kir2-1 spec=i;KCNK9 uninduced=i

# Assay outcomes: PubChem, several laboratories
